# Measurements: article PMC9323481 (Diabetes, Obesity & Metabolism, 2022)
# Columns and labels:
# Format in all cases: in vivo, human
# [1] = test system: patients with type 2 diabetes and CKD; assay: Treatment-emergent adverse events
# In short: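 Incidence of adverse events and serious adverse events during 32 days of once-daily s.c. dosing (titrated 50→100→200→300 μg) or placebo. Clinically significant hypoglycaemia was defined as capillary or venous plasma glucose <54 mg/dl (3.0 mmol/L). Safety analyses used the as-treated population with descriptive statistics.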
# [2] = test system: patients with type 2 diabetes and CKD; assay: Bodyweight; settings: p < .001
# In short: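 Randomized 1:1, double-blind; test compound or placebo given s.c. once daily each morning. Test compound dose titration: 50 μg for 4 days, 100 μg for 7 days, 200 μg for 7 days, then 300 μg for 14 days. Percentage and absolute change in bodyweight from baseline, intent-to-treat population. ANCOVA with treatment as fixed factor and baseline as covariate.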
# [3] = test system: patients with type 2 diabetes and CKD; assay: Continuous glucose monitoring
# In short: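 Double-blind, placebo-controlled, once-daily s.c. dosing titrated 50→100→200→300 μg over 32 days. Continuous glucose monitoring gave the percentage of time with interstitial glucose in the target range of 70-180 mg/dl (3.9-10 mmol/L) over a 7-day period, at baseline and in the final week of treatment. Change analysed by Wilcoxon rank-sum test, intent-to-treat population.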
# [4] = test system: patients with type 2 diabetes and CKD; assay: Clinical chemistry and eGFR percent change; settings: baseline to day 32
# [5] = test system: patients with type 2 diabetes and CKD; assay: UACR and eGFR
# In short: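 Exploratory endpoints: change from baseline in mean urinary albumin-to-creatinine ratio (UACR) and eGFR. Dosing was randomized, double-blind, once-daily s.c., titrated 50-300 μg over 32 days, against placebo. Change in UACR was analysed by t-test with unequal variance. Continuous endpoints were analysed by ANCOVA with baseline as covariate, intent-to-treat population.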
# [6] = test system: patients with type 2 diabetes and CKD; assay: Fasting plasma glucose and HbA1c; settings: s.c. once daily, 50-300 μg; for Change in LS mean fasting plasma glucose from baseline to day 32: 32 days
# [7] = test system: patients with type 2 diabetes and CKD; assay: Supine blood pressure and heart rate
# In short: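 Vital signs, blood pressure and 24-h pulse rate were safety endpoints, taken as change from baseline. Randomized double-blind design: once-daily morning s.c. test compound titrated 50 μg (4 days), 100 μg (7 days), 200 μg (7 days), 300 μg (14 days), or placebo for 32 days. ANCOVA with baseline as covariate, as-treated population.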
# Pharmacokinetics = settings: repeat daily s.c. administration 50-300 μg; plasma
# In short: (§1)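 Secondary endpoints of a 32-day trial: once-daily morning s.c. dosing titrated through 50 μg for 4 days, 100 μg for 7 days, 200 μg for 7 days and 300 μg for 14 days. Pharmacokinetic parameters and anti-drug antibody titre were summarized with descriptive statistics only.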
# [8] = test system: patients with type 2 diabetes and CKD; assay: Immunogenicity; settings: serum anti-drug antibody
# In short: as §1
# [9] = test system: patients with type 2 diabetes and CKD on insulin ≥20 units per day; assay: Total daily insulin dose; settings: participants on insulin ≥20 units per day; range –194, 20; placebo 0.0, p = .073
# In short: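 Exploratory endpoint: change in total daily insulin dose from baseline to end of dosing, in participants on ≥20 units/day. Randomization was stratified by insulin dose (≥20 vs <20 units/day). Dosing was once-daily s.c., titrated 50-300 μg over 32 days, against placebo. Analysed by two-sample t-test with unequal variance and Satterthwaite approximation.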
substance,measurement,setting,value
cotadutide,"Mild/moderate adverse events, participants","[1]; abstract, placebo 35.0%",71.4%
same,Treatment-emergent adverse event: Any,"[1]; n = 21, as-treated, placebo 13 (65.0)",20 (95.2) n (%)
same,Treatment-emergent adverse event: Hypoglycaemia,"[1]; n = 21, clinically significant, capillary or venous plasma glucose <54 mg/dl (3.0 mmol/L), placebo 1 (5.0)",3 (14.3) n (%)
same,Treatment-emergent adverse event: Decreased appetite,"[1]; n = 21, placebo 0",3 (14.3) n (%)
same,Treatment-emergent adverse event: Diarrhoea,"[1]; n = 21, placebo 0",5 (23.8) n (%)
same,Treatment-emergent adverse event: Flatulence,"[1]; n = 21, placebo 0",2 (9.5) n (%)
same,Treatment-emergent adverse event: Leading to death (no. patients),"[1]; n = 21, placebo 0",1 (4.8) n (%)
same,Treatment-emergent adverse event: Serious related to cotadutide,"[1]; n = 21, placebo 0",1 (4.8) n (%)
same,Treatment-emergent adverse event: Dizziness,"[1]; n = 21, placebo 1 (5.0)",2 (9.5) n (%)
same,Treatment-emergent adverse event: Dyspepsia,"[1]; n = 21, placebo 1 (5.0)",5 (23.8) n (%)
same,Treatment-emergent adverse event: Leading to study discontinuation (no. patients),"[1]; n = 21, placebo 1 (5.0)",2 (9.5) n (%)
same,Treatment-emergent adverse event: Vomiting,"[1]; n = 21, placebo 1 (5.0)",6 (28.6) n (%)
same,Treatment-emergent adverse event: Headache,"[1]; n = 21, placebo 2 (10.0)",2 (9.5) n (%)
same,Treatment-emergent adverse event: Nasopharyngitis,"[1]; n = 21, placebo 2 (10.0)",3 (14.3) n (%)
same,Treatment-emergent adverse event: Serious (no. patients),"[1]; n = 21, placebo 2 (10.0)",2 (9.5) n (%)
same,Treatment-emergent adverse event: Nausea,"[1]; n = 21, placebo 4 (20.0)",9 (42.9) n (%)
same,Treatment-emergent adverse event: Any related to cotadutide,"[1]; n = 21, placebo 7 (35.0)",15 (71.4) n (%)
same,AEs of severe hypoglycaemia,[1]; whole study,no recorded AEs
same,LS mean change in absolute bodyweight from baseline to day 33,"[2]; 90% CI –4.2, –2.62, placebo –0.13 kg",–3.41 kg
same,LS mean percentage change in bodyweight from baseline to day 33,"[2]; 90% CI –4.55, –2.83, placebo –0.21%",–3.69%
same,Mean percentage of time within target range over a 7-day period,"[3]; 100 μg dose period, placebo 48.57%",75.82%
same,Mean percentage of time within target range over a 7-day period,"[3]; 200 μg dose period, placebo 54.99%",78.69%
same,Mean percentage of time within target range over a 7-day period,"[3]; 300 μg dose period, placebo 40.66%",78.18%
same,Time in clinically significant hypoglycaemia (glucose <54 mg/dl or <3.0 mmol/L),"[3]; CGM, entire dosing period, placebo 0.66%, p = .010",2.01%
same,Time in hypoglycaemia (glucose <70 mg/dl or <3.9 mmol/L),"[3]; CGM, entire dosing period, placebo 2.73%, p = .061",6.07%
same,Time in hyperglycaemia (glucose >180 mg/dl or 10 mmol/L),"[3]; CGM, entire dosing period, placebo 37.39%, p = .001",10.50%
same,Trends or shifts from baseline in serum chemistry,[4],no clinically meaningful trends or shifts
same,LS mean change in eGFR,"[5]; 90% CI –1.29, 3.62, placebo –1.10, p = .268",1.17 ml/min/1.73 m^2
same,Change in LS mean UACR from baseline to day 33,"[5]; all participants, placebo 5.43%, not significant",–7.65%
same,Change in LS mean fasting plasma glucose from baseline to day 32,[6]; placebo 0.03,1.09 mmol/L
same,Change in LS mean fasting plasma glucose from baseline to day 32,"[6]; placebo +0.60, p = .089",–19.55 mg/dl
same,Change in LS mean HbA1c from baseline to day 32,"[6]; placebo +0.01%, p < .001",–0.65%
same,Increase in LS mean heart rate from baseline to day 32,"[7]; placebo 3.14, p < .001",14.13 beats per minute
same,Increase in LS mean supine diastolic blood pressure from baseline to day 32,"[7]; placebo 3.40, p = .421",0.57 mmHg
same,Increase in LS mean supine systolic blood pressure from baseline to day 32,"[7]; placebo 8.69, p = .144",1.44 mmHg
same,Exposure at Ctrough with dose,Pharmacokinetics,linear increased exposure
same,Treatment-boosted ADA response,[8],No participants
same,Median absolute change in total daily insulin dose from baseline to day 32,[9],–16.0 units per day
